Paper PMC4793151 (Cell host & microbe, 2016)

Columns and labels:
[1] = tested on: H. pylori clinical isolates; assay: RIA of Le^b binding of clinical isolates preincubated with DTT; assay type: cell-based; details: Helicobacter pylori, read-out: EC50, DTT-susceptibility of Le^b-binding
[2] = molecular target: T1, BabA CBD of Alaskan strain A730 (Helicobacter pylori, UniProt O52269); assay: Monovalent binding affinity; details: for Kd: A730
T1 sequence (O52269 45-480): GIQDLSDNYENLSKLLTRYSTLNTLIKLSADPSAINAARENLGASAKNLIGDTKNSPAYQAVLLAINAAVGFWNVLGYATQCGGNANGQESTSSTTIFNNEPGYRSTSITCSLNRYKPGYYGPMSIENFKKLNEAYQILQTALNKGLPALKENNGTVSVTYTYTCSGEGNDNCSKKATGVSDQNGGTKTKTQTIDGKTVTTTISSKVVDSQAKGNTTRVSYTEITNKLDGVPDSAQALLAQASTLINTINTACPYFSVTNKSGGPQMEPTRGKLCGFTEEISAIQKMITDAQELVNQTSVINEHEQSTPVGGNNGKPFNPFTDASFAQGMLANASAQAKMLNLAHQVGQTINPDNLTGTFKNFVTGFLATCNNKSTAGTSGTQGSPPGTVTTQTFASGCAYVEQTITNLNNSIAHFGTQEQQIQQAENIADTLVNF
Outline: (§1)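 BabA adhesin domain isoforms from strains A730 and P436, plus the strain 17875 reference domain, were expressed recombinantly in E. coli as outer-membrane- or periplasm-targeted proteins and purified by His-tag affinity. In vitro binding was measured by isothermal titration calorimetry: injection heats were integrated into a normalized binding isotherm.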

[3] = tested on: BabA^AD;DL1-S831; assay: ITC of BabA^AD; assay type: binding, Helicobacter pylori
[4] = tested on: H. pylori strain 17875/Leb; assay: RIA of 125I-labeled Le^b binding to bacterial cells exposed to reducing agent; assay type: cell-based, Helicobacter pylori; details: 20 mg/mL NAC
[5] = tested on: FITC labeled H. pylori strain 17875/Leb; assay: In vitro inhibition of H. pylori adherence to human gastric mucosa sections; assay type: cell-based, Helicobacter pylori
Outline: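 FITC-labeled bacterial suspensions were mixed with N-acetylcysteine dilutions in SIA blocking buffer (0, 10, 20, 100 mg/mL) and incubated 1 hr at 37°C. They were then applied to human gastric mucosa tissue sections for 2 hr. Unbound cells were removed with PBS-Tween, and adherent bacteria were quantified digitally by microscopy relative to bacteria without NAC.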

[6] = tested on: FITC labeled H. pylori strain 17875/Leb; assay: In vitro detachment of adherent H. pylori from human gastric mucosa sections; assay type: cell-based, Helicobacter pylori
Outline: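 Human gastric mucosa tissue sections were first given FITC-labeled bacteria with no NAC for 2 hr, then washed in PBS-Tween. Bound bacteria were then exposed to N-acetylcysteine dilutions in SIA blocking buffer (10, 20, 100, 200 mg/mL) for 1 hr at 37°C. Slides were washed again in PBS-Tween and remaining adherent bacteria were quantified digitally by microscopy.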

[7] = tested on: human gastric mucosa sections; assay: Pretreatment of gastric sections; assay type: cell-based; details: up to 200 mg/mL NAC
Outline: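 Human gastric mucosa sections were preincubated with N-acetylcysteine in SIA blocking buffer (0, 10, 20, 100, 200 mg/mL) for 2 hr at room temperature, then washed three times in PBS-Tween. FITC-labeled H. pylori 17875/Leb was applied for 2 hr and unbound cells were washed off with PBS-Tween. Bacterial binding was quantified digitally by microscopy.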

[8] = molecular target: T2, BabA^AD CL2 disulfide bond (Helicobacter pylori, UniProt O52269); assay: Quantitative MS of tryptic digests: CL2 disulfide reduction; assay type: biochemical
T2 sequence (O52269 45-480): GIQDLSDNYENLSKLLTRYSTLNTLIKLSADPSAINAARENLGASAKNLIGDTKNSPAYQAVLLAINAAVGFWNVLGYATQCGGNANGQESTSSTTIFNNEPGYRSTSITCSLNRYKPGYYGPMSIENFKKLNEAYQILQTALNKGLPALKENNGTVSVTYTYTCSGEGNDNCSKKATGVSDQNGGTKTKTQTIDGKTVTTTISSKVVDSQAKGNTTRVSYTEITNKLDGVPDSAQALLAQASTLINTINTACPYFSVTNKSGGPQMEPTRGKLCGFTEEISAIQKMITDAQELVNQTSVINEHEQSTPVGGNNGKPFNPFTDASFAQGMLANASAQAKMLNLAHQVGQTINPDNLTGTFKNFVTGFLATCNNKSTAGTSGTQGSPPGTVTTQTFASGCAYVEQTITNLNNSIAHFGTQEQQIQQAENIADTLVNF

[9] = tested on: H. pylori; assay: H. pylori infection of Le^b-expressing transgenic mice; assay type: in vivo; details: 2 week, 40 mg/day/animal in drinking water
[10] = molecular target: T3, full-length BabA (Helicobacter pylori, UniProt O52269); assay: SPR of full-length BabA on Le^b-coated chip; assay type: binding
T3 sequence (O52269 21-741): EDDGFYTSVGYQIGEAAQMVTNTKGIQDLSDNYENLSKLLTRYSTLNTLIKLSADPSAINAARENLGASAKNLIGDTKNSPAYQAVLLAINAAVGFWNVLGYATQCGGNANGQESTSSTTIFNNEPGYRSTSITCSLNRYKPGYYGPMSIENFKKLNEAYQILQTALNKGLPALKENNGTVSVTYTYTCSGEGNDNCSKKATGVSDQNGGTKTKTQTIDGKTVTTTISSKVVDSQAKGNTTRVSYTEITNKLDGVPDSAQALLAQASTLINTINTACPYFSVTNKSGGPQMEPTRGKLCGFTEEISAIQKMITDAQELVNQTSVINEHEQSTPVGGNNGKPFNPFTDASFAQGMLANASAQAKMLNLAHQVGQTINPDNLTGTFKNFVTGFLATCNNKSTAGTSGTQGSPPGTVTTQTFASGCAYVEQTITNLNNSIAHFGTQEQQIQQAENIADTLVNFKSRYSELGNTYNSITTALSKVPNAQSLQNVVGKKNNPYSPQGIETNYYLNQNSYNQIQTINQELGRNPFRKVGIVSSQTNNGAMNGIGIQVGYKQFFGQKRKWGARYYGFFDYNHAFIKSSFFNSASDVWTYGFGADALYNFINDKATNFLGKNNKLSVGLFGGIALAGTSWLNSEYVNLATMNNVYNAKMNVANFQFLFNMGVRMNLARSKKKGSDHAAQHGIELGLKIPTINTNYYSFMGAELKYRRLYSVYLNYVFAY
Outline: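 Surface plasmon resonance on a chip carrying immobilized Leb. Full-length BabA was flowed over it at 500, 250, 125, 62.5, 31.3 and 15.7 nM. Raw sensorgrams were fitted to binding curves to derive Kd, the association rate constant ka and the dissociation rate constant kd, each reported with a ± spread.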

[11] = tested on: BabA CBD of Peruvian strain P436; assay: Monovalent binding affinity; set-up: species or system Helicobacter pylori; details: P436 versus 17875 BabA
Outline: as §1

[12] = tested on: BabA^AD;DL1-S831; assay: SPR competition of BabA^AD; assay type: binding, Helicobacter pylori; details: 2-fold dilution series from 5 mM to 1 μM
[13] = tested on: BabA; details: ref Borén et al., 1993; cited from earlier work
[14] = molecular target: T4, strain 17875 BabA adhesin domain (BabA^AD), residues 25-460 (Helicobacter pylori strain 17875, strain); assay: crystal structure
T4 chain: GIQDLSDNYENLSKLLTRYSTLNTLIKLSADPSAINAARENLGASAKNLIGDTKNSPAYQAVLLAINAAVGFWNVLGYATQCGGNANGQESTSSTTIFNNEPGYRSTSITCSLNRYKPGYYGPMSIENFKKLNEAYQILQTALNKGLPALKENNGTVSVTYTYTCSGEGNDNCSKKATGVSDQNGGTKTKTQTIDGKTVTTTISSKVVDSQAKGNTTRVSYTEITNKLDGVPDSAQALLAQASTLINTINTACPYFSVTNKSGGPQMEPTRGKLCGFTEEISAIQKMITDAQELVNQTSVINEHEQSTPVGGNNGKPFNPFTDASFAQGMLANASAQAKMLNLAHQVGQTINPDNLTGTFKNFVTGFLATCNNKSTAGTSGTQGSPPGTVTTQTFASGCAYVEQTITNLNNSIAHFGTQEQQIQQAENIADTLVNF

## O[C@@H](CS)[C@@H](O)CS (racemic) [DTT, dithiothreitol]
[1]
  EC50: 2000 to 10000 µM

## CC(=O)N[C@H]1[C@@H](O[C@H]2[C@@H](O)[C@@H](CO)O[C@@H](O[C@H]3[C@H](O)[C@@H](CO)O[C@@H](O[C@H]4[C@@H](O)[C@@H](CO)O[C@@H](O[C@H]5[C@H](O)[C@@H](O)C(O)O[C@@H]5CO)[C@@H]4O)[C@@H]3NC(C)=O)[C@@H]2O[C@@H]2O[C@@H](C)[C@@H](O)[C@@H](O)[C@@H]2O)O[C@H](CO)[C@H](O)[C@@H]1O (stereo partly shown) [A6-1, A type 1 hexasaccharide]
[2]
  Kd: 305 µM

## CC(=O)N[C@H]1[C@H](O[C@H]2[C@@H](O)[C@@H](CO)O[C@@H](O[C@H]3[C@H](O)[C@@H](O)C(O)O[C@@H]3CO)[C@@H]2O)O[C@H](CO)[C@@H](O[C@@H]2O[C@@H](C)[C@@H](O)[C@@H](O)[C@@H]2O)[C@@H]1O[C@@H]1O[C@H](CO)[C@H](O)[C@H](O[C@H]2O[C@H](CO)[C@H](O)[C@H](O)[C@H]2O)[C@H]1O[C@@H]1O[C@@H](C)[C@@H](O)[C@@H](O)[C@@H]1O (stereo partly shown) [BLe^b7]
[2]
  Kd: 93 µM
[3]; titration
  ITC binding: no binding heat signal

## CC(=O)N[C@@H](CS)C(=O)O [NAC, N-acetyl-L-cysteine]
[4]
  BabA-Le^b binding after incubation of bacteria: inactivated
[5]; 10 mg/mL NAC preincubation
  adherent bacteria: 14%
[5]; 20 mg/mL NAC preincubation
  adherent bacteria: less than 5%
[5]; 20 mg/mL NAC, bacteria preincubated
  inhibition of bacterial adherence: almost eliminated
[5]; Helicobacter pylori, read-out: inhibition of bacterial adherence
  inhibition at 10000 µg/mL: 86%
[6]; 10 mg/mL NAC on sections with bound bacteria
  bacterial detachment: undetectable
[6]; 20 mg/mL NAC on sections with bound bacteria
  bacterial detachment: 50%
[6]; 200 mg/mL NAC on sections with bound bacteria
  bacterial detachment: over 90%
[7]
  effect of section pretreatment on bacterial binding: did not affect bacterial binding
[8]
  EC50: 55100 µM
[9]
  fold lower neutrophil recruitment to the gastric mucosa: 13 fold
  fold reduction in H. pylori epithelial adherence: 2 fold

## Le^b hexasaccharide
[10]
  association rate constant ka: 610000 ± 140000 M⁻¹ s⁻¹
[10]; full-length protein
  Kd: 0.00039 µM
[11]
  fold loss in monovalent binding affinity: ~15 fold
[2]; A730 versus 17875 BabA
  fold loss in monovalent binding affinity: ~20 fold
[3]; Figures 7B and S7A
  Le^b binding of S831 DL1 graft: active
[12]
  suppression of binding to Le^b-coated SPR chip by soluble glycan: suppressed
[13]
  fold stronger binding to Le^b versus type 1 H neoglycoconjugates: about 2 fold

B1: Nb-ER14 (VHH)
VHH: QVQLQESGGGLVQPGGSLRLSCAASGSIYSLIAMGWYRQAPGKEHELVATISSGSTTYYADSVKGRFTISRDNAKNTLYLQMNSLKPEDTAMYYCAAYSDRLTDCSNCEADYWGQGTQVTVS
[14]
  binding result: binds

B2: Nb-ER19 (VHH)
VHH: QVQLQESGGGLVQPGGSLRLSCAASGSIFSGNVMGWYRQAPGKLREWVAAITPQGVPNYADSVKGRFTISRDNAKNMLYLQMSSLKPEDTALYYCNRLPNYRSWGQGTQVTVSS
[14]
  binding result: binds
